Tests used:
[1] = biological target: T1, Bone morphogenetic protein receptor type-2 (Homo sapiens) (UniProt Q13873); assay: Inhibition of human recombinant BMPR2 at 500 nM in presence of ATP by radiometric assay relative to control
T1 sequence (whole entry): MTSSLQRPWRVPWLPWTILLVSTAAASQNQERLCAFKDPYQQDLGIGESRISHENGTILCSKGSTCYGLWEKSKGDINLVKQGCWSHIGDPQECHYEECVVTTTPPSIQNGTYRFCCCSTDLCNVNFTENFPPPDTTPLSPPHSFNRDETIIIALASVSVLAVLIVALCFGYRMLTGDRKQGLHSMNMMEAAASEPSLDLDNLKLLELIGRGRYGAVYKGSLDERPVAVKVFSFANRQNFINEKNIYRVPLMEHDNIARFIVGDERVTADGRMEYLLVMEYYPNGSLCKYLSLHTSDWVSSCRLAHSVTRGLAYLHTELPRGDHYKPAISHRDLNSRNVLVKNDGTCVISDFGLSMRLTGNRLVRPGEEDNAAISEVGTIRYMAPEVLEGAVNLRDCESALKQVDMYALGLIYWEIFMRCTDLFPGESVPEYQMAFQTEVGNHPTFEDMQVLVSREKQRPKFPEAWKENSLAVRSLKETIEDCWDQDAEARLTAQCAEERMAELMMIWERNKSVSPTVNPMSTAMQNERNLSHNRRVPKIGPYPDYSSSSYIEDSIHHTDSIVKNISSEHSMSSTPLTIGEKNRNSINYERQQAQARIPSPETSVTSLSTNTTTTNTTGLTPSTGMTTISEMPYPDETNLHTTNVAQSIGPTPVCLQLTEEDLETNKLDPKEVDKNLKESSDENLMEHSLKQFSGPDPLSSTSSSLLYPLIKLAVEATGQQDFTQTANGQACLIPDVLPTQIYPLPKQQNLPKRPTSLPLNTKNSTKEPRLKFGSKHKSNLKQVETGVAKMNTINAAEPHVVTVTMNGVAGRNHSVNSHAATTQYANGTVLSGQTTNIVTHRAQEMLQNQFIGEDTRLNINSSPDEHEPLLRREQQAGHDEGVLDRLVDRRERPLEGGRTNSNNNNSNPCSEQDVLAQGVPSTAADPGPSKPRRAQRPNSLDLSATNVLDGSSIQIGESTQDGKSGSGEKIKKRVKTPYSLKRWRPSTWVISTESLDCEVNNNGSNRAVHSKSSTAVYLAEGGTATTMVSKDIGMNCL
Summary of the method: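 Part of a radiometric in vitro activity panel of 327 recombinant human kinases. Each kinase was tested in duplicate at one inhibitor concentration. Activity remaining was expressed as a percentage of the vehicle control, and percent inhibition was taken as 100 minus that value.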

[2] = biological target: Cyclin-dependent kinase-like 3 (Homo sapiens) (UniProt Q8IVW4); assay: Inhibition of human recombinant CDKL3 at 15 nM in presence of ATP by radiometric assay relative to control
[3] = biological target: T2, cGMP-dependent protein kinase 2 (Homo sapiens) (UniProt Q13237); assay: Inhibition of human recombinant PKG2 at 15 nM in presence of ATP by radiometric assay relative to control
T2 sequence (whole entry): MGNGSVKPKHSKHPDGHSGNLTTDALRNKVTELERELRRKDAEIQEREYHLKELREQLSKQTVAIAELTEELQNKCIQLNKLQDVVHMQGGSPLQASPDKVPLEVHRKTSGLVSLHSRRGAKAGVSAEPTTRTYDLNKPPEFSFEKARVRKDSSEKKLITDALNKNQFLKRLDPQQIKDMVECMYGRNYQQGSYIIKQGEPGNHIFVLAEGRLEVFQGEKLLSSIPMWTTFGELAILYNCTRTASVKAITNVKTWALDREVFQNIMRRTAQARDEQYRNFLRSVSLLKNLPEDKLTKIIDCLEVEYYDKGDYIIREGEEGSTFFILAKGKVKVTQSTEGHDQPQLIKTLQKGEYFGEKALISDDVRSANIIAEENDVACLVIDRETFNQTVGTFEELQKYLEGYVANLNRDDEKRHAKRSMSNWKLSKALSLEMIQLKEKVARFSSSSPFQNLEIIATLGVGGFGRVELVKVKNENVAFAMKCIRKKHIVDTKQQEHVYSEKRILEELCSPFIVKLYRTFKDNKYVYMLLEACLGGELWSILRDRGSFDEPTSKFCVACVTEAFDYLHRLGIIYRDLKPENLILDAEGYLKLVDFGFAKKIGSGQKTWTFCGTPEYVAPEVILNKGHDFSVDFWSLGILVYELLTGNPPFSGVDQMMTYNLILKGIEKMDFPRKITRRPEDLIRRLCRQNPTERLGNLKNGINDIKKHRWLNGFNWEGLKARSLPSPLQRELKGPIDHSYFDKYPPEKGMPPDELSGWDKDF

[4] = biological target: Serine/threonine-protein kinase N1 (Homo sapiens) (UniProt Q16512); assay: Inhibition of human recombinant PKN1 at 15 nM in presence of ATP by radiometric assay relative to control
[5] = biological target: Serine/threonine-protein kinase 32A (Homo sapiens) (UniProt Q8WU08); assay: Inhibition of human recombinant YANK1 at 15 nM related to control ULK1
Serine/threonine-protein kinase 32A (Homo sapiens), sequence (Q8WU08 whole entry): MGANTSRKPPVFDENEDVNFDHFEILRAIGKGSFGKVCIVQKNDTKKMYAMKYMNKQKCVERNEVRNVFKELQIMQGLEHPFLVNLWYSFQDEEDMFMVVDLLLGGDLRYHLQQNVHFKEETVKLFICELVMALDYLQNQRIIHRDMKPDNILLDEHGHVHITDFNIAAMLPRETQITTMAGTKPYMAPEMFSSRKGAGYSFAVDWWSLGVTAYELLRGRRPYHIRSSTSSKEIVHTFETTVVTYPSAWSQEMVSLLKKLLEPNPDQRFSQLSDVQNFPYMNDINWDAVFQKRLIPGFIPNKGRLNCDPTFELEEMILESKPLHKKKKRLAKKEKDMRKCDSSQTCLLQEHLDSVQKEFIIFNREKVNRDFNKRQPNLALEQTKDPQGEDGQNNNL

Serine/threonine-protein kinase N1 (Homo sapiens), sequence (Q16512 2-942 limits assumed): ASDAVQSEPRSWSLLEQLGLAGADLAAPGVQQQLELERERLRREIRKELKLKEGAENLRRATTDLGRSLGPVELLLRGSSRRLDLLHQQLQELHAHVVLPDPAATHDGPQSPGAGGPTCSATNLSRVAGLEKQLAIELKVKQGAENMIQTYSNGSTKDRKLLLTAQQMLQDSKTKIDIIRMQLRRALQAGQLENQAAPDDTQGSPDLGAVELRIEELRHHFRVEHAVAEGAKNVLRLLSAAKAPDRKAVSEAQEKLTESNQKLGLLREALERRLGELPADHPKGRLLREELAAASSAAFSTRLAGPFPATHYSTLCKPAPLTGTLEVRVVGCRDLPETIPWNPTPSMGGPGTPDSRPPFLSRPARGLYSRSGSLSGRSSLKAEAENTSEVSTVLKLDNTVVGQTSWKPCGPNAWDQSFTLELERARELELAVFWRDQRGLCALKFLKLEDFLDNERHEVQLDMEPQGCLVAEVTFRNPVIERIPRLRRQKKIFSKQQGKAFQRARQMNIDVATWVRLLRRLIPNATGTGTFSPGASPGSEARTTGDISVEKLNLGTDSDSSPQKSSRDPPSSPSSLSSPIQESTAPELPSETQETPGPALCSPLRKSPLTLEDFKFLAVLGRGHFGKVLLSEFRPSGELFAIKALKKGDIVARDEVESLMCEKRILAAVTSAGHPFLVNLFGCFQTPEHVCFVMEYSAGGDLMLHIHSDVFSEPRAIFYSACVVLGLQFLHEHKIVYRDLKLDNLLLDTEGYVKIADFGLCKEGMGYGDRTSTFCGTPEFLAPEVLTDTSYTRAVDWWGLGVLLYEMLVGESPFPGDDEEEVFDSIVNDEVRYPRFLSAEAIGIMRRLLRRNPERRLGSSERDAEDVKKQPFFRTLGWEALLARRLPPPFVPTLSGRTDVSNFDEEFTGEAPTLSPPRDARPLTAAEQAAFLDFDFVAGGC
Cyclin-dependent kinase-like 3 (Homo sapiens), sequence (Q8IVW4 whole entry, looked up): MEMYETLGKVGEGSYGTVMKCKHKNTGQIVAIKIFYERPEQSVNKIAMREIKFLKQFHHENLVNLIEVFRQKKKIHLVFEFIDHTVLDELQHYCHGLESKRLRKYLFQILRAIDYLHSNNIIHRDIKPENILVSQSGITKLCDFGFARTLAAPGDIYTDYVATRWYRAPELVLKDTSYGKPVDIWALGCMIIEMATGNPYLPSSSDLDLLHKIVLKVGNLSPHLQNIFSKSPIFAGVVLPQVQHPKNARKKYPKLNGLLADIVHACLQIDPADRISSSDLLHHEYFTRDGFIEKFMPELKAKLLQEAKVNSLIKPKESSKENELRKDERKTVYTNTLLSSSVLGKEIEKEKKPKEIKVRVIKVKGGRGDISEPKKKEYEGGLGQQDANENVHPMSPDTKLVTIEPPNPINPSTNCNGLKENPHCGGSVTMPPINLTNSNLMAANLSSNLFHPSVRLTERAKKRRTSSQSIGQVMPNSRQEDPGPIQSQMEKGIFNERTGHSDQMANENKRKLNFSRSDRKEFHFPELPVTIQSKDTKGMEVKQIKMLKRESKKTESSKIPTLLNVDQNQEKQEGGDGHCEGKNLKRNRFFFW

| inhibition [1] [%] | inhibition [2] [%] | inhibition [3] [%] | inhibition [4] [%] | fold change (FC) [5] | SMILES |
| --- | --- | --- | --- | --- | --- |
| 0 | – | – | – | – | CNC(=O)c1ccccc1Oc1nc(Nc2cc(OC)c(OC)c(OC)c2)ncc1Br |
| – | 34 | 4 | 0 | 0.02 | CC(C)[C@H](NC(=O)c1cc(-c2cnn3cc(-c4ccc(OCCN5CCCCC5)cc4)cnc23)cs1)C(F)(F)F |

Reference: ChEMBL document CHEMBL5653631, “A Potent and Selective ULK1 Inhibitor Suppresses Autophagy and Sensitizes Cancer Cells to Nutrient Stress” (iScience, 2018)
